Measured values as given in ChEMBL document CHEMBL4396947, “Synthesis and characterization of novel isoform-selective IP6K1 inhibitors” (Bioorg Med Chem Lett, 2019).

Assays:
[1] = biological target: T1, Inositol hexakisphosphate kinase 1 (Homo sapiens, UniProt Q92551); assay: Inhibition of IP6K1 (unknown origin) incubated for 30 mins using IP6 as substrate in presence of ATP by ADP-Glo reagent based luminescence assay; details: read-out: pIC50 (converted)
Outline: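 Luminescent ADP-Glo Max format adapted for IP6K, with purified enzyme and ATP at 1 mM, which is consumed as the kinase reaction proceeds. IC50 taken from the resulting inhibition data.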
Target sequence in this assay (Q92551 whole entry): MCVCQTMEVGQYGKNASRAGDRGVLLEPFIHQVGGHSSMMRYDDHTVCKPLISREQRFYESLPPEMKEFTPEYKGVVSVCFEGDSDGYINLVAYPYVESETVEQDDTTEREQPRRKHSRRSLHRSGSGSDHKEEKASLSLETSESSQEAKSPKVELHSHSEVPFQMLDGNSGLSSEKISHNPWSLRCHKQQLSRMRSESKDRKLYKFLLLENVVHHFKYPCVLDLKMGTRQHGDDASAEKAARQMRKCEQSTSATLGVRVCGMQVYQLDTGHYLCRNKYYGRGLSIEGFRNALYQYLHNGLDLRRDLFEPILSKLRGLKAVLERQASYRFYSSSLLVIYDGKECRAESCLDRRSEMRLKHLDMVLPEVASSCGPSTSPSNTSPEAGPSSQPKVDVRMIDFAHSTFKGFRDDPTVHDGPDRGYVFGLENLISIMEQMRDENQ

[2] = biological target: T1, Inositol hexakisphosphate kinase 1; assay: Binding affinity to IP6K1 (unknown origin) assessed as change in melting temperature by SYPRO orange dye-based assay
Outline: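 Thermal shift format. Purified IP6K1 heated across a temperature gradient with the ligand at several concentrations. Binding read as the rise in protein melting temperature, including the maximal Tm shift (TmMax).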
Target sequence in this assay (Q92551 whole entry, looked up): as the sequence (Q92551 whole entry) above

[3] = Half life in mouse microsomes at 1 uM incubated for 5 to 60 mins in presence of NADPH by LC-MS/MS analysis
[4] = Half life in human microsomes at 1 uM incubated for 5 to 60 mins in presence of NADPH by LC-MS/MS analysis; assay type: ADME, Microsome
[5] = Solubility of compound in 2% DMSO by LC-MS/MS analysis; assay type: physicochemical
[6] = biological target: T1, Inositol hexakisphosphate kinase 1; assay: Binding affinity to IP6K1 (unknown origin) assessed as change in melting temperature at 11.1 uM by SYPRO orange dye based assay
Target sequence in this assay (Q92551 whole entry, looked up): as the sequence (Q92551 whole entry) above

Row | SMILES | IC50 [1] [µM] | also measured
1 | O=[N+]([O-])c1ccc(CNc2nc(NCc3cccc(C(F)(F)F)c3)nc3[nH]cnc23)cc1 | > 200 | ΔTm [2]: 3.3 °C; half-life at 1 µM [3]: 9 min; half-life at 1 µM [4]: 32 min; solubility [5]: Insoluble; ΔTm [6]: 1.8 °C
2 | COCCN(C)c1nc(NCCc2c[nH]c3ccccc23)nc2c1ncn2C | > 200 | –
3 | Cc1[nH]c2ccccc2c1CCNc1nc(NCc2ccc(=O)[nH]c2)c2nc[nH]c2n1 | 3.02 | –
4 | c1ccc2c(CCNc3nc(NCc4ccc5nonc5c4)c4nc[nH]c4n3)c[nH]c2c1 | 151 | –
5 | O=c1ccc(CNc2nc(NCCc3c[nH]c4ccccc34)nc3[nH]cnc23)c[nH]1 | 1.74 | –
6 | COCCNc1nc(NCCc2c[nH]c3ccccc23)nc2cc[nH]c12 | > 200 | –
7 | COCCNc1nc(N(C)CCc2c[nH]c3ccccc23)nc2nc[nH]c12 | > 200 | –
8 | FC(F)(F)c1cccc(CNc2nc(NCc3ccccc3)c3nc[nH]c3n2)c1 | > 200 | –
9 | N#Cc1ccc(CNc2nc(NCCc3c[nH]c4ccccc34)nc3[nH]cnc23)cc1 | 46.8 | –
10 | COCCNc1nc(NCCc2c[nH]c3ccccc23)nc2[nH]ccc12 | > 200 | –
11 | O=c1cc(CNc2nc(NCCc3c[nH]c4ccccc34)nc3[nH]cnc23)cc[nH]1 | 10 | –

Now from value to molecule, other results behind:

Row | IC50 [1] [µM] | SMILES | also measured
12 | 138 | COCCNc1nc(NCCc2c[nH]c3ccc(OC)cc23)nc2[nH]cnc12 | –
13 | 89.1 | COCCNc1nc(NCCc2ccc(F)cc2)nc2[nH]cnc12 | –
14 | 31.6 | COCCNc1nc(NCCc2cn(C)c3ccccc23)nc2nc[nH]c12 | –
15 | 79.4 | COCCNc1nc(NCCc2ccccc2)nc2[nH]cnc12 | –
16 | > 200 | FC(F)(F)c1cccc(CNc2nc(NCCc3ccccc3)c3nc[nH]c3n2)c1 | –
17 | 93.3 | COCCNc1nc(NCCc2cccc3ccccc23)nc2[nH]cnc12 | –
18 | 123 | COCCNc1nc(NCCc2c[nH]c3ccc(C)cc23)nc2[nH]cnc12 | –
19 | 1.95 | COCCNc1nc(NCCc2c(C)[nH]c3ccccc23)nc2[nH]cnc12 | –
20 | > 200 | COCCNc1nc(NCCc2c[nH]cn2)nc2[nH]cnc12 | –
21 | > 200 | COCCNc1nc(NCCc2c[nH]c3ccccc23)nc2c1ncn2C | –
22 | 31.6 | COCCNc1nc(NCCc2c[nH]c3ccc(O)cc23)nc2[nH]cnc12 | –
23 | 2.75 | COCCNc1nc(NCCc2c[nH]c3cc(OC)ccc23)nc2[nH]cnc12 | ΔTm [2]: 4.7 °C; ΔTm [6]: 3.6 °C
24 | 11.2 | COCCNc1nc(NCCc2ccccc2OC)nc2[nH]cnc12 | –
25 | 69.2 | COCCNc1nc(NCCCc2c[nH]c3ccccc23)nc2[nH]cnc12 | –
26 | 117 | COCCNc1nc(NCc2cccc(C(F)(F)F)c2)nc2[nH]cnc12 | –
27 | 26.9 | COCCNc1nc(NCCc2c[nH]c3ccc(Cl)cc23)nc2[nH]cnc12 | –
28 | 8.32 | COCCNc1nc(NCCc2c[nH]c3ccccc23)nc2[nH]cnc12 | ΔTm [2]: 4.3 °C; ΔTm [6]: 2.4 °C
